Experimental data pooled from the literature.
Each line is one published result; the experiments were not run side by side.
Read-out: cell growth or viability

| SMILES | cell line | assay | setting | IC50 |
| --- | --- | --- | --- | --- |
| Nc1nc2sc(CCCCCc3ccc(C(=O)N[C@@H](CCC(=O)O)C(=O)O)cc3)cc2c(=O)[nH]1 | R2/PCFT4 | – | 96 h, pH 7.2 | > 1 µM |
| O=c1[nH]cc(F)c(=O)[nH]1 | HUVEC | MTT | 48 h | > 50 µM |
| C=CCNC1=C2C[C@@H](C)C[C@H](OC)[C@H](O)[C@@H](C)/C=C(\C)[C@H](OC(N)=O)[C@@H](OC)/C=C\C=C(/C)C(=O)NC(=CC1=O)C2=O | HUVEC | MTT | – | 1.2 µM |
| Cc1ccc(-c2ccc(O)cc2)c(C(=C2C=CC(=O)C=C2)c2ccc(O)cc2)c1C#Cc1ccc(O)cc1 | HUVEC | MTT | 48 h | > 50 µM |
| COc1cc(-c2ncn(/C=C\C(=O)OC(C)C)n2)cc(C(F)(F)F)c1 | MEG-01 | – | 72 h | 0.083 µM |
| CC(C)C[C@H](NC(=O)[C@H](Cc1ccccc1)NC(=O)c1cnccn1)B(O)O | Ishikawa | ATP luminescence | – | 0.0071 µM |
| Nc1nc2sc(CCCc3ccc(C(=O)N[C@@H](CCC(=O)O)C(=O)O)cc3)cc2c(=O)[nH]1 | R2/PCFT4 | – | 96 h, pH 7.2 | > 1 µM |
| O=C(Nc1cccc2cccnc12)c1cnccn1 | HFF-1 | MTT | – | > 30 µM |
| COc1cc(Nc2nccc(-c3cnn4nc(OC)ccc34)n2)cc(C(F)(F)F)c1 | HCC38 | ATP luminescence | – | 0.93 µM |
| CCCCN(Cc1ccc(C(=O)NO)cc1)C(=O)Nc1ccccc1 | HAL-01 | ATP luminescence | 72 h | 9.05 µM |
| O=C(/C=C/C=C/c1ccc2c(c1)OCO2)N1CCCCC1 | HUVEC | MTT | 48 h | 41.6 µg/mL |
| COC1=C2C[C@@H](C)C[C@H](OC)[C@H](O)[C@@H](C)/C=C(\C)[C@H](OC(N)=O)[C@@H](OC)/C=C\C=C(/C)C(=O)NC(=CC1=O)C2=O | HUVEC | MTT | – | 0.041 µM |
| CCN(CC)CCn1cccc1/C=N/NC(=O)Nc1cc2c(Nc3ccc(F)c(Cl)c3)ncnc2cc1O[C@H]1CCOC1 | PC-3 | MTT | 72 h | 0.15 µM |
| Nc1nc2sc(CCCCCCCc3ccc(C(=O)N[C@@H](CCC(=O)O)C(=O)O)cc3)cc2c(=O)[nH]1 | R2/PCFT4 | – | 96 h, pH 7.2 | > 1 µM |
| O=C(N/N=C/c1cccn1CCCN1CCOCC1)Nc1cc2c(Nc3ccc(F)c(Cl)c3)ncnc2cc1O[C@H]1CCOC1 | PC-3 | MTT | 72 h | 6.32 µM |
| CCCON(Cc1ccc(C(=O)NO)cc1)C(=O)Nc1ccc(N(C)C)cc1 | HAL-01 | ATP luminescence | 72 h | 13.8 µM |
